These results are taken from ChEMBL document CHEMBL3272294, “Antiviral activity of some beta-diketones. 1. Aryl alkyl diketones. In vitro activity against both RNA and DNA viruses” (1977).

≈ marks a conversion by molar mass, not a printed value. Calls of active or inactive are those of the source. The rule behind the calls is not given here. A value given as a limit tells only on which side of the number the result lay.

For assay [1], the system named is Equine rhinovirus. The assay can be described thus: Antiviral activity against Equine rhinovirus assessed as inhibition of virus-induced cytopathic effect at 33 degC after 48 hrs by two-fold dilution method.
Assay [2] has as its system Human alphaherpesvirus 1. Put plainly: Antiviral activity against Herpes simplex virus 1 Sheely assessed as inhibition of virus-induced cytopathic effect at 37 degC after 72 hrs by two-fold dilution method. The format is functional. The conditions noted are these: Human alphaherpesvirus 1, Sheely. Summed up: (§1)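 Susceptible monolayers in stationary tubes were infected with 100 tissue culture infective doses and allowed to adsorb for 1 h. Compound was then added in M-199 with 5% inactivated fetal calf serum at 50–0.3 μg/mL in twofold dilutions, four tubes per dilution. Tubes were held at 37 °C and CPE was scored at 48 and 72 h. MIC is the lowest nontoxic level giving complete CPE inhibition, with toxicity read from uninfected parallel tubes.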
A general note: Protection from cytopathic effect is a common read-out in antiviral testing.

Assay [3] deals with Human alphaherpesvirus 2. The assay can be described thus: Antiviral activity against Herpes simplex virus 2 Curtis assessed as inhibition of virus-induced cytopathic effect at 37 degC after 72 hrs by two-fold dilution method. The conditions noted are these: Human alphaherpesvirus 2, Curtis. The format is functional. The essentials: as §1
In assay [4] the test system is Human alphaherpesvirus 2. The assay can be described thus: Antiviral activity against Herpes simplex virus 2 assessed as inhibition of virus-induced cytopathic effect at 37 degC after 72 hrs by two-fold dilution method. The format is functional. To be noted: for MIC: Human alphaherpesvirus 2, 72 h. Summed up: as §1
Assay [5] relates to rhinovirus A2. Put plainly: Antiviral activity against Human rhinovirus 2 assessed as inhibition of virus-induced cytopathic effect at 37 degC after 72 hrs by two-fold dilution method. The format is functional. To be noted: Rhinovirus A.
Assay [6] has as its system rhinovirus B14. Put plainly: Antiviral activity against Human rhinovirus 14 assessed as inhibition of virus-induced cytopathic effect at 37 degC after 72 hrs by two-fold dilution method. The format is functional. The conditions noted are these: Rhinovirus B.
For assay [7], the system named is Influenza A virus. The assay can be described thus: Antiviral activity against Influenza A2 virus Jap 170 infected in ferret trachea assessed as reduction in viral yield at 100 ug/ml after 3 days followed by compound-washout measured after 24 hrs by chick embryo-based hemagglutination titration method relative to control. The format is functional. Set-up: scale not given: the % may be the effect or the level left.

In assay [8] the test system is Influenza A virus. The assay can be described thus: Antiviral activity against Influenza A2 virus Jap 170 infected in ferret trachea assessed as reduction in viral yield at 200 ug/ml after 3 days followed by compound-washout measured after 24 hrs by chick embryo-based hemagglutination titration method relative to control. Further details: scale not given: the % may be the effect or the level left. The format is functional.

The test system of assay [9] is unidentified influenza virus. Put plainly: Antiviral activity against Parainfluenza virus assessed as inhibition of virus-induced cytopathic effect at 37 degC after 72 hrs by two-fold dilution method. The format is functional. The essentials: as §1
Assay [10] concerns Respiratory syncytial virus. The assay can be described thus: Antiviral activity against Respiratory syncytial virus assessed as inhibition of virus-induced cytopathic effect at 37 degC after 72 hrs by two-fold dilution method. The format is functional. The conditions noted are these: human respiratory syncytial virus. Summed up:
as §1

Assay [11] in a line: Antiviral activity against Human rhinovirus 17 assessed as inhibition of virus-induced cytopathic effect at 37 degC after 72 hrs by two-fold dilution method. The format is functional, Human rhinovirus B17. To be noted: Rhinovirus B.
The subject of assay [12] is Human alphaherpesvirus 1. Put plainly: Antiviral activity against Herpes simplex virus 1 assessed as inhibition of virus-induced cytopathic effect at 37 degC after 72 hrs by two-fold dilution method. The conditions noted are these: Human alphaherpesvirus 1, 72 h. The format is functional. Summed up:
as §1

On to `CCC(=O)C(CC/C(=C/CCc1ccc(C(=O)OC)cc1)CC)C(=O)CC`, for which the MIC in [1] worked out at 25 µg/mL (≈ 67.1 µM).

With `CCC(=O)C(CCCCCCc1ccccc1)C(=O)CC`, the MIC in assay [1] turned out to be 6 µg/mL (≈ 20.8 µM).

On to `CCC(=O)C(CCCCCCc1ccc(OC(=O)c2cc(OC)c(OC)c(OC)c2)cc1)C(=O)CC`, for which the MIC in assay [1] came out at 6 µg/mL (≈ 12 µM).

As for `CCC(=O)C(CCCCCCc1ccc(C)cc1)C(=O)CC`, in [1], the MIC was determined as 6 µg/mL (≈ 19.8 µM).

As to `CCC(=O)C(CCCCCCc1ccc(Cl)cc1O)C(=O)CC`, the MIC in [1] amounted to 0.7 µg/mL (≈ 2.07 µM).

For the molecule `CCC(=O)C(CCCCCCc1ccccc1OC)C(=O)CC`, in assay [1], the MIC turned out to be 12 µg/mL (≈ 37.7 µM).

Take `Nc1ccn([C@@H]2O[C@H](CO)[C@@H](O)[C@@H]2O)c(=O)n1` [CYTARABINE]: the MIC in assay [2] and in [3] was < 3 µg/mL each time.

As for `CCC(=O)C(CCCCCCc1ccc(OC(F)(F)F)cc1)C(=O)CC`, the MIC in [1] amounted to 6 µg/mL (≈ 16.1 µM).

Take `CCC(=O)C(CCCCCCc1ccc(Cl)cc1)C(=O)CC`: the MIC in assay [1] came out at 1.5 µg/mL (≈ 4.65 µM).

On to `CCC(=O)C(CCCCCCc1ccc(OC)cc1)C(=O)CC`, for which the MIC in [1] was determined as 3 µg/mL (≈ 9.42 µM).

With `CCC(=O)C(CC/C=C/CCc1ccc(NC(C)=O)cc1)C(=O)CC`, the MIC in assay [1] was determined as 12 µg/mL (≈ 34.9 µM).

Consider `CCC(=O)C(CCCc1ccc(O)cc1)C(=O)CC`, for which, in [4], the inhibition entry is “inactive”.

Take `CCC(=O)C(CCCCCCc1ccc(O)cc1)C(=O)CC`: the MIC in [5] came to 3 µg/mL (≈ 9.85 µM); in assay [6] it was 6 µg/mL (≈ 19.7 µM); in assay [9], 3 µg/mL (≈ 9.85 µM); in assay [1] it was 3 µg/mL (≈ 9.85 µM); in assay [4], 12 µg/mL (≈ 39.4 µM); in assay [2], 12 µg/mL (≈ 39.4 µM). Moreover, the MIC turned out to be 6 µg/mL (≈ 19.7 µM) in assay [10], 12 µg/mL (≈ 39.4 µM) in [3], 6 µg/mL (≈ 19.7 µM) in [11] and 12 µg/mL (≈ 39.4 µM) in assay [12]. For the same molecule, the Activity in [7] came out at 94%; in assay [8], 99.9%.

On to `CCC(=O)C(CCCCCCc1ccccc1O)C(=O)CC`, for which the MIC in [1] turned out to be 6 µg/mL (≈ 19.7 µM).

On to `CCC(=O)C(CCCCCCCCCc1ccc(O)cc1)C(=O)CC`, for which, in assay [4], the MIC was found to be 6 µg/mL (≈ 17.3 µM).

For the molecule `CCC(=O)C(CCCCCCc1ccc2c(c1)OCO2)C(=O)CC`, the MIC in assay [1] was found to be 6 µg/mL (≈ 18 µM).

As for `Nc1ncnc2c1ncn2[C@@H]1O[C@H](CO)[C@@H](O)[C@@H]1O` [VIDARABINE], the MIC in assay [2] and in [3] was 12 µg/mL (≈ 44.9 µM) throughout.

For the molecule `CCC(=O)C(CCCCCCCCc1ccc(O)cc1)C(=O)CC`, the MIC in assay [1] and in assay [4] was 3 µg/mL (≈ 9.02 µM) in each case.

For the molecule `CC/C(=C\CCc1ccc2c(c1)OCO2)CCC1CCCC1=O` (centres undefined), the MIC in [1] amounted to 6 µg/mL (≈ 19.1 µM).

With `CCC(=O)C(CCCCCCc1ccc(OC(=O)c2ccc(C)cc2)cc1)C(=O)CC`, in [1], the MIC was determined as 12 µg/mL (≈ 28.4 µM).

`CCC(=O)C(CC/C(C)=C/CCc1ccc2c(c1)OCO2)C(=O)CC`: the MIC in assay [1] is 3 µg/mL (≈ 8.71 µM).

Consider `CCC(=O)C(CCCCCCc1cccc(O)c1)C(=O)CC`, for which, in assay [1], the MIC was determined as 6 µg/mL (≈ 19.7 µM).

For the molecule `CCC(=O)C(CCCCc1ccc(O)cc1)C(=O)CC`, the MIC in assay [1] turned out to be 6 µg/mL (≈ 21.7 µM); in assay [4], 12 µg/mL (≈ 43.4 µM).

Consider `CCC(=O)C(CC/C=C/CCc1ccc(OC(F)(F)F)cc1)C(=O)CC`, for which the MIC in assay [1] is 6 µg/mL (≈ 16.2 µM).

Consider `CCC(=O)C(CCCCCCCCCCc1ccc(O)cc1)C(=O)CC`, for which the MIC in assay [1] and in assay [4] was 12 µg/mL (≈ 33.3 µM) each time.

Take `CCC(=O)C(CCCCCCc1ccc(Cl)cc1Cl)C(=O)CC`: the MIC in [1] was found to be 3 µg/mL (≈ 8.4 µM).

Take `CCCC(=O)C(CC/C(=C/CCc1ccc2c(c1)OCO2)CC)C(=O)OCC` (centres undefined): the MIC in [1] stood at 12 µg/mL (≈ 30.9 µM).

Regarding `CCC(=O)C(CCCCCCc1ccc(O)c(O)c1)C(=O)CC`, the MIC in assay [1] came out at 1.5 µg/mL (≈ 4.68 µM).

For `CCC(=O)C(CC/C=C/CCc1ccc2c(c1)OCO2)C(=O)CC`, the MIC in [1] turned out to be 3 µg/mL (≈ 9.08 µM).

Take `CCC(=O)C(CCCCCCc1ccc(OC(C)=O)cc1)C(=O)CC`: the MIC in [1] is 6 µg/mL (≈ 17.3 µM).

For the molecule `CCC(=O)C(CCC(CC)CCCc1ccc2c(c1)OCO2)C(=O)CC` (centres undefined), in assay [1], the MIC stood at 3 µg/mL (≈ 8.32 µM).

For `CCC(=O)C(CCCCCCc1ccc(OC(=O)c2cccc(C)c2)cc1)C(=O)CC`, the MIC in assay [1] worked out at 3 µg/mL (≈ 7.1 µM).

As to `CCC(=O)C(CC/C(=C/CCc1ccc2c(c1)OCO2)CC)C(C)=O` (centres undefined), in assay [1], the MIC is 12 µg/mL (≈ 34.8 µM).

In the case of `CCC(=O)C(CC/C=C/CCc1cc(OC)c(OCc2ccccc2)c(OC)c1)C(=O)CC`, the MIC in assay [1] stood at 6 µg/mL (≈ 13.3 µM).

Turning to `CCC(=O)C(CCCCCCc1ccc(OC(=O)c2cccc(OC)c2)cc1)C(=O)CC`, the MIC in [1] worked out at 3 µg/mL (≈ 6.84 µM).

`CCC(=O)C(CCCCCc1ccc(O)cc1)C(=O)CC`: the MIC in assay [1] and in assay [4] was 12 µg/mL (≈ 41.3 µM) throughout.

In the case of `CCC(=O)C(CCCCCCCc1ccc(O)cc1)C(=O)CC`, the MIC in assay [1] and in assay [4] was 6 µg/mL (≈ 18.8 µM) each time.

On to `CCC(=O)C(CC/C(=C/CCc1ccc2c(c1)OCO2)CC)C(=O)CC`, for which the MIC in [1] came out at 6 µg/mL (≈ 16.7 µM).

Turning to `CCC(=O)C(CC/C(=C/C=C/c1ccc2c(c1)OCO2)CC)C(=O)CC`, the MIC in assay [1] came out at 6 µg/mL (≈ 16.8 µM).

As to `CCC(=O)C(CCCCCCc1ccc(OC(=O)c2ccccc2C)cc1)C(=O)CC`, the MIC in assay [1] worked out at 6 µg/mL (≈ 14.2 µM).

Consider `O=c1[nH]c(=O)n([C@H]2C[C@H](O)[C@@H](CO)O2)cc1I` [IDOXURIDINE], for which the MIC in [2] and in assay [3] was 6 µg/mL (≈ 16.9 µM) each time.

Take `CC/C(=C\CCc1ccc2c(c1)OCO2)CCC(C(C)=O)C(C)=O`: the MIC in assay [1] came to 6 µg/mL (≈ 18.2 µM).

Regarding `CCOC(=O)C(CC/C(=C/CCc1ccc2c(c1)OCO2)CC)C(C)=O` (centres undefined), the MIC in [1] worked out at 6 µg/mL (≈ 16.6 µM).

On to `CCC(=O)C(CC/C=C/CCc1ccc(OCc2ccccc2)cc1)C(=O)CC`, for which the MIC in assay [1] is 3 µg/mL (≈ 7.64 µM).

As for `CCC(=O)C(CCCCCCc1ccc(Cl)cc1OC)C(=O)CC`, in [1], the MIC was 3 µg/mL (≈ 8.5 µM).
